Converted amounts (≈) assume the structure as drawn.
How the values were obtained:
[1] = tested on: Staphylococcus aureus; test: Antibacterial activity against methicillin-resistant Staphylococcus aureus assessed as complete reduction in bacterial cell growth by CLSI protocol based broth liquid microdilution method; format: functional
Outline: (§1)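 Broth liquid microdilution per CLSI guidelines; isolates identified on an automated MicroScan system before testing. MIC taken as lowest concentration giving total inhibition of bacterial growth, reported in μg/mL. S. aureus ATCC29213 run as the control strain.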

[2] = tested on: Staphylococcus aureus; test: Antibacterial activity against methicillin-sensitive Staphylococcus aureus assessed as complete reduction in bacterial cell growth by CLSI protocol based broth liquid microdilution method; format: functional; outline: as §1
[3] = tested on: Enterococcus faecalis; test: Antibacterial activity against linezolid-resistant Enterococcus faecalis assessed as complete reduction in bacterial cell growth by CLSI protocol based broth liquid microdilution method; format: functional; outline: as §1
[4] = tested on: Staphylococcus aureus; test: Antibacterial activity against Staphylococcus aureus ATCC 29213 assessed as complete reduction in bacterial cell growth by CLSI protocol based broth liquid microdilution method; format: functional; outline: as §1
[5] = tested on: Enterococcus faecium; test: Antibacterial activity against vancomycin-resistant Enterococcus faecium assessed as complete reduction in bacterial cell growth by CLSI protocol based broth liquid microdilution method; format: functional; outline: as §1
[6] = tested on: Staphylococcus aureus; test: Antibacterial activity against clinical isolates of methicillin-sensitive Staphylococcus aureus assessed as reduction in bacterial cell growth by CLSI protocol based broth microdilution method; format: functional; outline: as §1
[7] = tested on: Enterococcus faecium; test: Antibacterial activity against clinical isolates of vancomycin-resistant Enterococcus faecium assessed as complete reduction in bacterial cell growth by CLSI protocol based broth liquid microdilution method; format: functional; outline: as §1
[8] = tested on: Enterococcus faecalis; test: Antibacterial activity against clinical isolates of linezolid-resistant Enterococcus faecalis assessed as complete reduction in bacterial cell growth by CLSI protocol based broth liquid microdilution method; format: functional; outline: as §1
[9] = target: T1, MAO-A (Homo sapiens, UniProt P21397); test: Inhibition of recombinant human MAO-A (active motif 31502) at 30 uM using luciferin as substrate incubated for 15 mins followed by substrate addition and measured after 60 mins by luminescence based method relative to control; settings: probe luciferin
T1 sequence (P21397 whole entry): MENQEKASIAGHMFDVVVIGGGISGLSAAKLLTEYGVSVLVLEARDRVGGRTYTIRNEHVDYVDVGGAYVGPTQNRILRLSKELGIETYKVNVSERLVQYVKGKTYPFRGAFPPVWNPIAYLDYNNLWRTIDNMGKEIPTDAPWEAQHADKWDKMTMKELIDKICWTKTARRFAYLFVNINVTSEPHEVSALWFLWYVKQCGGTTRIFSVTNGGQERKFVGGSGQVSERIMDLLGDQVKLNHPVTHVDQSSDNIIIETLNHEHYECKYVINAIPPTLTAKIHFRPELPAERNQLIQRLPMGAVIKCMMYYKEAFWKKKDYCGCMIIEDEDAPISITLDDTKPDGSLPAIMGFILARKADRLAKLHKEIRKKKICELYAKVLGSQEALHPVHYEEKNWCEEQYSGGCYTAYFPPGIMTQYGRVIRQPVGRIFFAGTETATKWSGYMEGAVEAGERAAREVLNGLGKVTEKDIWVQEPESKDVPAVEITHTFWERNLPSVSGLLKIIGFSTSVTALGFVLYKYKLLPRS
Outline: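 Recombinant human MAO-A was measured with the MAO-Glo kit, modified. Compounds were in DMSO (1% DMSO final) and preincubated with enzyme 15 min at room temperature. Luciferin-derivative substrate was then added and the reaction run 60 min at room temperature. Luciferase detection reagent was added for 20 min and luminescence read. Buffer without enzyme served as the 100% inhibition control; DMSO alone as the no-inhibition control. Percent inhibition = (Max − signal)/(Max − Min)×100.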

| Compound | MIC [1] [µg/mL] | MIC [2] [µg/mL] | MIC [3] [µg/mL] | MIC [4] [µg/mL] | MIC [5] [µg/mL] | MIC [6] [µg/mL] | MIC [7] [µg/mL] | MIC [8] [µg/mL] | inhibition at 1 h, 30 µM [9] [%] |
| --- | --- | --- | --- | --- | --- | --- | --- | --- | --- |
| CC(=O)NC[C@H]1CN(c2ccc(-c3ccc(/C=N/N4CC[S+]([O-])CC4)cn3)c(F)c2)C(=O)O1 | 1 (≈ 2.11 µM) | 2 (≈ 4.22 µM) | 2 (≈ 4.22 µM) | 2 (≈ 4.22 µM) | 2 (≈ 4.22 µM) | – | – | – | – |
| CC(=O)NC[C@H]1CN(c2ccc(-c3ccc(/C=N/N4CCNCC4)c(O)c3)c(F)c2)C(=O)O1 | 0.25 (≈ 0.549 µM) | 0.25 (≈ 0.549 µM) | 0.25 (≈ 0.549 µM) | 0.5 (≈ 1.1 µM) | 0.25 (≈ 0.549 µM) | – | – | – | – |
| COc1cc(-c2ccc(N3C[C@H](CNC(C)=O)OC3=O)cc2F)ccc1/C=N/N1CCSCC1 | 1 (≈ 2.06 µM) | 1 (≈ 2.06 µM) | 1 (≈ 2.06 µM) | 2 (≈ 4.11 µM) | 1 (≈ 2.06 µM) | – | – | – | – |
| CC(=O)NC[C@H]1CN(c2ccc(-c3ccc(/C=N/N4CCN(C)CC4)c(C)c3)c(F)c2)C(=O)O1 | 0.5 (≈ 1.07 µM) | 0.5 (≈ 1.07 µM) | 0.5 (≈ 1.07 µM) | 0.5 (≈ 1.07 µM) | 0.5 (≈ 1.07 µM) | – | – | – | – |
| CC(=O)NC[C@H]1CN(c2ccc(-c3ccc(/C=N/N4CCSCC4)c(C(F)(F)F)c3)c(F)c2)C(=O)O1 | 2 (≈ 3.81 µM) | 2 (≈ 3.81 µM) | 2 (≈ 3.81 µM) | 2 (≈ 3.81 µM) | 2 (≈ 3.81 µM) | – | – | – | – |
| COc1cc(-c2ccc(N3C[C@H](CNC(C)=O)OC3=O)cc2F)ccc1/C=N/N1CCOCC1 | 2 (≈ 4.25 µM) | 2 (≈ 4.25 µM) | 2 (≈ 4.25 µM) | 2 (≈ 4.25 µM) | 2 (≈ 4.25 µM) | – | – | – | – |
| CC(=O)NC[C@H]1CN(c2ccc(-c3ccc(/C=N/N4CCCCC4)c(F)c3)c(F)c2)C(=O)O1 | 0.25 (≈ 0.548 µM) | 0.25 (≈ 0.548 µM) | 0.5 (≈ 1.1 µM) | 0.25 (≈ 0.548 µM) | 0.5 (≈ 1.1 µM) | – | – | – | – |
| CC(=O)NC[C@H]1CN(c2ccc(-c3ccc(/C=N/N4CCSCC4)c(F)c3)c(F)c2)C(=O)O1 | 0.25 (≈ 0.527 µM) | 0.25 (≈ 0.527 µM) | 1 (≈ 2.11 µM) | 0.25 (≈ 0.527 µM) | 1 (≈ 2.11 µM) | – | – | – | – |
| CC(=O)NC[C@H]1CN(c2ccc(-c3ccc(/C=N/N4CCNCC4)nc3)c(F)c2)C(=O)O1 | 0.5 (≈ 1.14 µM) | 1 (≈ 2.27 µM) | 0.5 (≈ 1.14 µM) | 0.5 (≈ 1.14 µM) | 0.5 (≈ 1.14 µM) | – | – | – | – |
| CC(=O)NC[C@H]1CN(c2ccc(-c3ccc(/C=N/N4CCSCC4)cn3)c(F)c2)C(=O)O1 | 0.5 (≈ 1.09 µM) | 2 (≈ 4.37 µM) | 2 (≈ 4.37 µM) | 1 (≈ 2.19 µM) | 2 (≈ 4.37 µM) | – | – | – | – |
| CC(=O)NC[C@H]1CN(c2ccc(-c3ccc(/C=N/N4CCS(=O)(=O)CC4)cn3)c(F)c2)C(=O)O1 | 1 (≈ 2.04 µM) | 1 (≈ 2.04 µM) | 1 (≈ 2.04 µM) | 2 (≈ 4.09 µM) | 1 (≈ 2.04 µM) | – | – | – | – |
| CCC(=O)N1CCN(/N=C/c2ccc(-c3ccc(N4C[C@H](CNC(C)=O)OC4=O)cc3F)cc2O)CC1 | 0.25 (≈ 0.489 µM) | 0.25 (≈ 0.489 µM) | 0.25 (≈ 0.489 µM) | 0.25 (≈ 0.489 µM) | 0.25 (≈ 0.489 µM) | 1 to 2 (≈ 1.95 to 3.91 µM) | 1 to 2 (≈ 1.95 to 3.91 µM) | 1 to 2 (≈ 1.95 to 3.91 µM) | – |
| CC(=O)NC[C@H]1CN(c2ccc(-c3ccc(/C=N/N4CCN(C)CC4)c(F)c3)c(F)c2)C(=O)O1 | 1 (≈ 2.12 µM) | 1 (≈ 2.12 µM) | 1 (≈ 2.12 µM) | 1 (≈ 2.12 µM) | 1 (≈ 2.12 µM) | – | – | – | – |
| CC(=O)NC[C@H]1CN(c2ccc(-c3ccc(/C=N/N4CCOCC4)c(O)c3)c(F)c2)C(=O)O1 | 0.25 (≈ 0.548 µM) | 0.25 (≈ 0.548 µM) | 0.25 (≈ 0.548 µM) | 0.25 (≈ 0.548 µM) | 0.25 (≈ 0.548 µM) | – | – | – | – |
| CC(=O)NC[C@H]1CN(c2ccc(-c3ccc(/C=N/N4CCNCC4)c(F)c3)c(F)c2)C(=O)O1 | 0.5 (≈ 1.09 µM) | 0.5 (≈ 1.09 µM) | 0.5 (≈ 1.09 µM) | 0.5 (≈ 1.09 µM) | 0.5 (≈ 1.09 µM) | – | – | – | – |
| CCC(=O)N1CCN(/N=C/c2ccc(-c3ccc(N4C[C@H](CNC(C)=O)OC4=O)cc3F)cn2)CC1 | 1 (≈ 2.01 µM) | 1 (≈ 2.01 µM) | 1 (≈ 2.01 µM) | 1 (≈ 2.01 µM) | 0.5 (≈ 1.01 µM) | – | – | – | – |
| CC(=O)NC[C@H]1CN(c2ccc(-c3ccc(/C=N/N4CCN(C)CC4)cn3)c(F)c2)C(=O)O1 | 1 (≈ 2.2 µM) | 2 (≈ 4.4 µM) | 2 (≈ 4.4 µM) | 2 (≈ 4.4 µM) | 2 (≈ 4.4 µM) | – | – | – | – |
| CC(=O)NC[C@H]1CN(c2ccc(-c3ccc(/C=N/N4CCSCC4)c(C)c3)c(F)c2)C(=O)O1 | 1 (≈ 2.13 µM) | 1 (≈ 2.13 µM) | 2 (≈ 4.25 µM) | 2 (≈ 4.25 µM) | 1 (≈ 2.13 µM) | – | – | – | – |
| CC(=O)NC[C@H]1CN(c2ccc(-c3ccc(/C=N/N4CCN(C(=O)c5ccccc5)CC4)nc3)c(F)c2)C(=O)O1 | 1 (≈ 1.84 µM) | 2 (≈ 3.67 µM) | 2 (≈ 3.67 µM) | 1 (≈ 1.84 µM) | 1 (≈ 1.84 µM) | – | – | – | – |
| CC(=O)NC[C@H]1CN(c2ccc(-c3ccc(/C=N/N4CCNCC4)cn3)c(F)c2)C(=O)O1 | 2 (≈ 4.54 µM) | 2 (≈ 4.54 µM) | 2 (≈ 4.54 µM) | 2 (≈ 4.54 µM) | 2 (≈ 4.54 µM) | – | – | – | – |
| CC(=O)NC[C@H]1CN(c2ccc(-c3ccc(/C=N/N4CCOCC4)c(F)c3)c(F)c2)C(=O)O1 | 0.25 (≈ 0.545 µM) | 0.25 (≈ 0.545 µM) | 0.25 (≈ 0.545 µM) | 0.25 (≈ 0.545 µM) | 0.25 (≈ 0.545 µM) | – | – | – | 80 |
| CC(=O)NC[C@H]1CN(c2ccc(-c3ccc(/C=N/N4CCNCC4)c(C)c3)c(F)c2)C(=O)O1 | 0.5 (≈ 1.1 µM) | 0.5 (≈ 1.1 µM) | 0.5 (≈ 1.1 µM) | 0.5 (≈ 1.1 µM) | 0.5 (≈ 1.1 µM) | – | – | – | – |
| CC(=O)NC[C@H]1CN(c2ccc(-c3ccc(/C=N/N4CCS(=O)(=O)CC4)c(O)c3)c(F)c2)C(=O)O1 | 0.25 (≈ 0.496 µM) | 0.25 (≈ 0.496 µM) | 0.25 (≈ 0.496 µM) | 0.125 (≈ 0.248 µM) | 0.25 (≈ 0.496 µM) | 1 to 2 (≈ 1.98 to 3.96 µM) | 1 to 2 (≈ 1.98 to 3.96 µM) | 1 to 2 (≈ 1.98 to 3.96 µM) | 67 |
| CC(=O)NC[C@H]1CN(c2ccc(-c3ccc(/C=N/N4CC[S+]([O-])CC4)nc3)c(F)c2)C(=O)O1 | 0.25 (≈ 0.528 µM) | 0.5 (≈ 1.06 µM) | 0.5 (≈ 1.06 µM) | 0.25 (≈ 0.528 µM) | 0.5 (≈ 1.06 µM) | – | – | – | – |
| CC(=O)NC[C@H]1CN(c2ccc(-c3ccc(/C=N/N4CCN(C)CC4)c(C(F)(F)F)c3)c(F)c2)C(=O)O1 | 2 (≈ 3.83 µM) | 2 (≈ 3.83 µM) | 2 (≈ 3.83 µM) | 2 (≈ 3.83 µM) | 2 (≈ 3.83 µM) | – | – | – | – |
| COC(=O)N1CCN(/N=C/c2ccc(-c3ccc(N4C[C@H](CNC(C)=O)OC4=O)cc3F)cn2)CC1 | 1 (≈ 2.01 µM) | 2 (≈ 4.01 µM) | 1 (≈ 2.01 µM) | 1 (≈ 2.01 µM) | 0.5 (≈ 1 µM) | – | – | – | – |

— ChEMBL document CHEMBL4312003, “Optimization of biaryloxazolidinone as promising antibacterial agents against antibiotic-susceptible and antibiotic-resistant gram-positive bacteria” (Eur J Med Chem, 2020)
